Reference: ChEMBL document CHEMBL1649446, “Comparative antipneumococcal activities of sulopenem and other drugs” (2009)
In brackets after ≈: the same amount, converted by molar mass.

How the values were obtained:
Type in all cases: functional
[1] = system: Streptococcus pneumoniae; assay: Antimicrobial activity against penicillin-intermediate Streptococcus pneumoniae by agar dilution method
[2] = system: Streptococcus pneumoniae; assay: Antimicrobial activity against Streptococcus pneumoniae isolate 1384 by agar dilution method
Method in brief: (§1)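 Agar dilution MIC on Mueller-Hinton agar with 5% sheep blood, inocula 10^4 CFU/spot; amoxicillin-clavulanate combined 1:2; S. pneumoniae ATCC 49619 quality control each run.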

[3] = system: Streptococcus pneumoniae; assay: Antimicrobial activity against Streptococcus pneumoniae isolate 1055 by agar dilution method
[4] = system: Streptococcus pneumoniae; assay: Antimicrobial activity against Streptococcus pneumoniae isolate 3412 by agar dilution method; method in brief: as §1
[5] = system: Streptococcus pneumoniae; assay: Antimicrobial activity against Streptococcus pneumoniae isolate 33 by agar dilution method; method in brief: as §1
[6] = system: Streptococcus pneumoniae; assay: Antimicrobial activity against Streptococcus pneumoniae isolate 2880 by agar dilution method; method in brief: as §1
[7] = system: Streptococcus pneumoniae; assay: Antimicrobial activity against Streptococcus pneumoniae isolate 37 by agar dilution method; method in brief: as §1
[8] = system: Streptococcus pneumoniae; assay: Antimicrobial activity against Streptococcus pneumoniae isolate 1147 by agar dilution method; method in brief: as §1
[9] = system: Streptococcus pneumoniae; assay: Antimicrobial activity against Streptococcus pneumoniae isolate 3791 by agar dilution method; method in brief: as §1
[10] = system: Streptococcus pneumoniae; assay: Antimicrobial activity against Streptococcus pneumoniae isolate 3275 by agar dilution method; method in brief: as §1
[11] = system: Streptococcus pneumoniae; assay: Antimicrobial activity against Streptococcus pneumoniae isolate 1394 by agar dilution method
[12] = system: Streptococcus pneumoniae; assay: Antimicrobial activity against Streptococcus pneumoniae isolate 3374 by agar dilution method; method in brief: as §1
[13] = system: Streptococcus pneumoniae; assay: Antimicrobial activity against Streptococcus pneumoniae isolate 2617 by agar dilution method; method in brief: as §1
[14] = system: Streptococcus pneumoniae; assay: Antimicrobial activity against Streptococcus pneumoniae isolate 3681 by agar dilution method; method in brief: as §1
[15] = system: Streptococcus pneumoniae; assay: Antimicrobial activity against Streptococcus pneumoniae isolate 3282 by agar dilution method
[16] = system: Streptococcus pneumoniae; assay: Antimicrobial activity against Streptococcus pneumoniae isolate 3263 by agar dilution method
[17] = system: Streptococcus pneumoniae; assay: Antimicrobial activity against penicillin-resistant Streptococcus pneumoniae by agar dilution method; method in brief: as §1
[18] = system: Streptococcus pneumoniae; assay: Antimicrobial activity against Streptococcus pneumoniae isolate 4747 by agar dilution method; method in brief: as §1
[19] = system: Streptococcus pneumoniae; assay: Antimicrobial activity against Streptococcus pneumoniae isolate 24 by agar dilution method
[20] = system: Streptococcus pneumoniae; assay: Antimicrobial activity against Streptococcus pneumoniae isolate 3587 by agar dilution method
[21] = system: Streptococcus pneumoniae; assay: Antimicrobial activity against Streptococcus pneumoniae isolate 3260 by agar dilution method
[22] = system: Streptococcus pneumoniae; assay: Antimicrobial activity against Streptococcus pneumoniae isolate 1397 by agar dilution method; method in brief: as §1
[23] = system: Streptococcus pneumoniae; assay: Antimicrobial activity against Streptococcus pneumoniae 19A by agar dilution method; method in brief: as §1
[24] = system: Streptococcus pneumoniae; assay: Antimicrobial activity against Streptococcus pneumoniae isolate 3458 by agar dilution method
[25] = system: Streptococcus pneumoniae; assay: Antimicrobial activity against Streptococcus pneumoniae isolate 1564 by agar dilution method
[26] = system: Streptococcus pneumoniae; assay: Antimicrobial activity against Streptococcus pneumoniae isolate 4755 by agar dilution method; method in brief: as §1
[27] = system: Streptococcus pneumoniae; assay: Antimicrobial activity against Streptococcus pneumoniae isolate 1424 by agar dilution method; method in brief: as §1
[28] = system: Streptococcus pneumoniae; assay: Antimicrobial activity against penicillin-susceptible Streptococcus pneumoniae by agar dilution method
[29] = system: Streptococcus pneumoniae; assay: Antimicrobial activity against Streptococcus pneumoniae isolate 2686 by agar dilution method; method in brief: as §1
[30] = system: Streptococcus pneumoniae; assay: Antimicrobial activity against Streptococcus pneumoniae isolate 3455 by agar dilution method
[31] = system: Streptococcus pneumoniae; assay: Antimicrobial activity against Streptococcus pneumoniae isolate 1146 by agar dilution method; method in brief: as §1
[32] = system: Streptococcus pneumoniae; assay: Antimicrobial activity against Streptococcus pneumoniae isolate 3481 by agar dilution method; method in brief: as §1
[33] = system: Streptococcus pneumoniae; assay: Antimicrobial activity against Streptococcus pneumoniae isolate 2688 by agar dilution method; method in brief: as §1
[34] = system: Streptococcus pneumoniae; assay: Antimicrobial activity against Streptococcus pneumoniae isolate 3346 by agar dilution method
[35] = system: Streptococcus pneumoniae; assay: Antimicrobial activity against Streptococcus pneumoniae isolate 2874 by agar dilution method; method in brief: as §1
[36] = system: Streptococcus pneumoniae; assay: Antimicrobial activity against Streptococcus pneumoniae 2 by time-kill analysis
Method in brief: (§2)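 Time-kill in cation-adjusted Mueller-Hinton broth with 5% lysed horse blood; inocula 5 × 105 to 5 × 10^6 CFU/ml; drugs at MIC, 2× and 4× MIC; 35°C shaking water bath; viable counts at 0, 3, 6, 12, 24 h. Bactericidal = ≥3 log10 CFU/ml (99.9%) drop from original inoculum; 90%/99%/99.9% killing scored per strain.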

[37] = system: Streptococcus pneumoniae; assay: Antimicrobial activity against Streptococcus pneumoniae 10 by time-kill analysis; method in brief: as §2
[38] = system: Streptococcus pneumoniae; assay: Antimicrobial activity against Streptococcus pneumoniae 11 by time-kill analysis; method in brief: as §2
[39] = system: Streptococcus pneumoniae; assay: Antimicrobial activity against Streptococcus pneumoniae 4 by time-kill analysis; method in brief: as §2
[40] = system: Streptococcus pneumoniae; assay: Antimicrobial activity against Streptococcus pneumoniae 8 by time-kill analysis; method in brief: as §2
[41] = system: Streptococcus pneumoniae; assay: Antimicrobial activity against Streptococcus pneumoniae 12 by time-kill analysis; method in brief: as §2
[42] = system: Streptococcus pneumoniae; assay: Antimicrobial activity against Streptococcus pneumoniae 5 by time-kill analysis
Method in brief: as §2, with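 “12 and” for “12,”, “if” for “=”, “reduction” for “drop”, “90% and 99%” for “90%/99%/99.9%”, “also scored.” for “scored per strain.”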

[43] = system: Streptococcus pneumoniae; assay: Antimicrobial activity against Streptococcus pneumoniae 3 by time-kill analysis; method in brief: as §2
[44] = system: Streptococcus pneumoniae; assay: Antimicrobial activity against Streptococcus pneumoniae 6 by time-kill analysis; method in brief: as §2
[45] = system: Streptococcus pneumoniae; assay: Antimicrobial activity against Streptococcus pneumoniae 1 by time-kill analysis
Method in brief: as §2, with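 “12 and” for “12,”, “if” for “=”, “reduction” for “drop”, “90% and 99%” for “90%/99%/99.9%”, “also scored.” for “scored per strain.”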

[46] = system: Streptococcus pneumoniae; assay: Antimicrobial activity against Streptococcus pneumoniae 7 by time-kill analysis; method in brief: as §2
[47] = system: Streptococcus pneumoniae; assay: Antimicrobial activity against Streptococcus pneumoniae 9 by time-kill analysis
Method in brief: as §2, with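 “12 and” for “12,”, “if” for “=”, “reduction” for “drop”, “90% and 99%” for “90%/99%/99.9%”, “also scored.” for “scored per strain.”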

Compound: CC[C@H]1OC(=O)[C@H](C)[C@@H](O[C@H]2C[C@@](C)(OC)[C@@H](O)[C@H](C)O2)[C@H](C)[C@@H](O[C@@H]2O[C@H](C)C[C@H](N(C)C)[C@H]2O)[C@](C)(OC)C[C@@H](C)C(=O)[C@H](C)[C@@H](O)[C@]1(C)O [CLARITHROMYCIN]
- MIC50 [1]: 1 µg/mL (≈ 1.34 µM)
- MIC90 [1]: > 64 µg/mL
- MIC [2]: 64 µg/mL (≈ 85.6 µM)
- MIC [3]: 32 µg/mL (≈ 42.8 µM)
- MIC [4]: 32 µg/mL (≈ 42.8 µM)
- MIC [5]: 0.03 µg/mL (≈ 0.0401 µM)
- MIC [6]: 8 µg/mL (≈ 10.7 µM)
- MIC [7]: > 64 µg/mL
- MIC [8]: 1 µg/mL (≈ 1.34 µM)
- MIC [9]: 32 µg/mL (≈ 42.8 µM)
- MIC [10]: > 64 µg/mL
- MIC [11]: 64 µg/mL (≈ 85.6 µM)
- MIC [12]: 32 µg/mL (≈ 42.8 µM)
- MIC [13]: 0.03 µg/mL (≈ 0.0401 µM)
- MIC [14]: 0.03 µg/mL (≈ 0.0401 µM)
- MIC [15]: > 64 µg/mL
- MIC [16]: > 64 µg/mL
- MIC50 [17]: 0.06 µg/mL (≈ 0.0802 µM)
- MIC [18]: 64 µg/mL (≈ 85.6 µM)
- MIC [19]: > 64 µg/mL
- MIC [20]: > 64 µg/mL
- MIC [21]: > 64 µg/mL
- MIC [22]: 64 µg/mL (≈ 85.6 µM)
- MIC50 [23]: > 64 µg/mL
- MIC90 [23]: > 64 µg/mL
- MIC [24]: > 64 µg/mL
- MIC [25]: 32 µg/mL (≈ 42.8 µM)
- MIC [26]: > 64 µg/mL
- MIC [27]: 16 µg/mL (≈ 21.4 µM)
- MIC50 [28]: 0.5 µg/mL (≈ 0.668 µM)
- MIC90 [28]: > 64 µg/mL
- MIC [29]: 16 µg/mL (≈ 21.4 µM)
- MIC [30]: > 64 µg/mL
- MIC [31]: 2 µg/mL (≈ 2.67 µM)
- MIC [32]: > 64 µg/mL
- MIC [33]: 32 µg/mL (≈ 42.8 µM)
- MIC [34]: > 64 µg/mL
- MIC [35]: 32 µg/mL (≈ 42.8 µM)

Compound: C=CC1=C(C(=O)O)N2C(=O)[C@@H](NC(=O)/C(=N\O)c3csc(N)n3)[C@H]2SC1 [CEFDINIR]
- MIC50 [1]: 0.5 µg/mL (≈ 1.26 µM)
- MIC90 [1]: 4 µg/mL (≈ 10.1 µM)
- MIC [2]: 8 µg/mL (≈ 20.2 µM)
- MIC [3]: 8 µg/mL (≈ 20.2 µM)
- MIC [4]: 4 µg/mL (≈ 10.1 µM)
- MIC [36]: 0.06 µg/mL (≈ 0.152 µM)
- MIC [37]: 0.25 µg/mL (≈ 0.632 µM)
- MIC [5]: 8 µg/mL (≈ 20.2 µM)
- MIC [38]: 4 µg/mL (≈ 10.1 µM)
- MIC [6]: 4 µg/mL (≈ 10.1 µM)
- MIC [7]: 4 µg/mL (≈ 10.1 µM)
- MIC [8]: 8 µg/mL (≈ 20.2 µM)
- MIC [9]: 8 µg/mL (≈ 20.2 µM)
- MIC [10]: 2 µg/mL (≈ 5.06 µM)
- MIC [39]: 16 µg/mL (≈ 40.5 µM)
- MIC [11]: 8 µg/mL (≈ 20.2 µM)
- MIC [40]: 16 µg/mL (≈ 40.5 µM)
- MIC [12]: 4 µg/mL (≈ 10.1 µM)
- MIC [13]: 4 µg/mL (≈ 10.1 µM)
- MIC [14]: 8 µg/mL (≈ 20.2 µM)
- MIC [15]: 8 µg/mL (≈ 20.2 µM)
- MIC [16]: 8 µg/mL (≈ 20.2 µM)
- MIC50 [17]: 8 µg/mL (≈ 20.2 µM)
- MIC90 [17]: 8 µg/mL (≈ 20.2 µM)
- MIC [18]: 4 µg/mL (≈ 10.1 µM)
- MIC [19]: 4 µg/mL (≈ 10.1 µM)
- MIC [20]: 8 µg/mL (≈ 20.2 µM)
- MIC [41]: 4 µg/mL (≈ 10.1 µM)
- MIC [21]: 8 µg/mL (≈ 20.2 µM)
- MIC [42]: 8 µg/mL (≈ 20.2 µM)
- MIC [22]: 4 µg/mL (≈ 10.1 µM)
- MIC [43]: 0.5 µg/mL (≈ 1.26 µM)
- MIC [24]: 8 µg/mL (≈ 20.2 µM)
- MIC [25]: 32 µg/mL (≈ 80.9 µM)
- MIC [26]: 4 µg/mL (≈ 10.1 µM)
- MIC [27]: 8 µg/mL (≈ 20.2 µM)
- MIC50 [28]: 0.06 µg/mL (≈ 0.152 µM)
- MIC90 [28]: 0.125 µg/mL (≈ 0.316 µM)
- MIC [44]: 1 µg/mL (≈ 2.53 µM)
- MIC [29]: 8 µg/mL (≈ 20.2 µM)
- MIC [30]: 8 µg/mL (≈ 20.2 µM)
- MIC [45]: 0.12 µg/mL (≈ 0.303 µM)
- MIC [46]: 4 µg/mL (≈ 10.1 µM)
- MIC [47]: 1 µg/mL (≈ 2.53 µM)
- MIC [31]: 8 µg/mL (≈ 20.2 µM)
- MIC [32]: 4 µg/mL (≈ 10.1 µM)
- MIC [33]: 16 µg/mL (≈ 40.5 µM)
- MIC [34]: 8 µg/mL (≈ 20.2 µM)
- MIC [35]: 8 µg/mL (≈ 20.2 µM)
